Key:
MCF7 [1] = assay: Antiproliferative activity against human MCF7 cells at 1 uM after 48 to 72 hrs by MTT assay relative to control; assay type: functional
In short: (§1)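 Single-concentration screen in the MTT proliferation assay: log-phase cells seeded and allowed to adhere, exposed to compound at 1 µM for 48 h or 72 h, MTT added for 2-3 h, formazan dissolved in DMSO; percent inhibition versus control.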

MDA-MB-231 = assay: Antiproliferative activity against human MDA-MB-231 cells at 1 uM after 48 to 72 hrs by MTT assay relative to control; assay type: functional; in short: as §1
Raji [2] = assay: Antiproliferative activity against human Raji cells at 1 uM after 48 to 72 hrs by MTT assay relative to control; assay type: functional; in short: as §1
NCI-H460 [3] = assay: Antiproliferative activity against human H460 cells at 1 uM after 48 to 72 hrs by MTT assay relative to control; assay type: functional; in short: as §1
A549 = assay: Antiproliferative activity against human A549 cells after 48 to 72 hrs by MTT assay; assay type: functional, cell-based
In short: (§2)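 Cells in log phase seeded and allowed to adhere, then exposed to graded compound concentrations for 48 h or 72 h; MTT added for a further 2-3 h, formazan dissolved in DMSO. IC50 taken from dose-response curves; mean ± SD of at least three independent experiments.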

[4] = Resistance index, ratio of IC50 for human A549/TR cells to IC50 for human A549 cells; assay type: functional
A549/TR = assay: Antiproliferative activity against human A549/TR cells after 48 to 72 hrs by MTT assay; assay type: functional, cell-based; in short: as §2
A2780S = assay: Antiproliferative activity against human A2780S cells after 48 to 72 hrs by MTT assay; assay type: functional, cell-based; in short: as §2
A2780/Taxol = assay: Antiproliferative activity against human A2780T cells after 48 to 72 hrs by MTT assay; assay type: functional, cell-based; in short: as §2
[5] = Resistance index, ratio of IC50 for human A2780T cells to IC50 for human A2780S cells; assay type: functional
NCI-H460 [6] = assay: Antitumor activity against human H460 cells xenografted in athymic nude Balb/C mouse assessed as tumor growth inhibition at 30 mg/kg, ip administered once per week measured every two days relative to control; assay type: functional; settings: 48 h, read-out: TGI
In short: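 Nude mice (5-6 weeks old, female) implanted sc in right flank with 5 × 10^6 H460 cells in HBSS; at 100 mm3 tumours, randomised 6 per group to vehicle, oral 100 mg/kg three times weekly, or ip 30 mg/kg once weekly. Tumour volume by caliper every 2 days as (π/6) × length × width²; body weight recorded; inhibition from tumour weights versus control.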

Mus musculus = assay: Toxicity in athymic nude Balb/C mouse xenografted with human H460 cells assessed as body weight loss at 30 mg/kg, ip administered once per week measured every 2 days; assay type: organism-based; settings: in vivo, 48 h
In short: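 Nude mice, 5-to-6-week-old females, given 5 × 10^6 H460 cells sc in right flank in HBSS; at 100 mm3 tumour volume randomized, 6 per group. Vehicle; oral 100 mg/kg three times weekly; or ip 30 mg/kg once weekly. Toxicity signs and mortality observed daily; body weight measured every 2 days.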

NCI-H460 [7] = assay: Antiproliferative activity against human H460 cells after 48 to 72 hrs by MTT assay; assay type: functional, cell-based; in short: as §2
MCF7 [8] = assay: Antiproliferative activity against human MCF7 cells after 48 to 72 hrs by MTT assay; assay type: functional, cell-based; in short: as §2
Raji [9] = assay: Antiproliferative activity against human Raji cells after 48 to 72 hrs by MTT assay; assay type: functional, cell-based; in short: as §2

| IC50 (A549) [µM] | IC50 (A549/TR) [µM] | IC50 (A2780S) [µM] | IC50 (A2780/Taxol) [µM] | IC50 (NCI-H460 [7]) [µM] | IC50 (MCF7 [8]) [µM] | IC50 (Raji [9]) [µM] | Structure (SMILES) | inhibition at 1 µM (MCF7 [1]) [%] | inhibition at 1 µM (MDA-MB-231) [%] | inhibition at 1 µM (Raji [2]) [%] | inhibition at 1 µM (NCI-H460 [3]) [%] | Ratio IC50 [4] | Ratio IC50 [5] | inhibition in vivo at 30 mg/kg (NCI-H460 [6]) [%] | Activity (Mus musculus) [%] |
| --- | --- | --- | --- | --- | --- | --- | --- | --- | --- | --- | --- | --- | --- | --- | --- |
|  |  |  |  |  |  |  | O=C(N/N=C/c1cccc(OCc2ccc(F)cc2)c1)c1cc2c(cn1)[nH]c1ccccc12 | 23.6 | 27.2 | 48 | 29.7 |  |  |  |  |
|  |  |  |  |  |  |  | CN(Cc1ccccc1)Cc1nnc(-c2cc3c(cn2)[nH]c2ccccc23)o1 | -1.84 | -3.26 | 16.3 | 3.74 |  |  |  |  |
|  |  |  |  |  |  |  | O=C(N/N=C/c1cccc(OCc2cccc(Cl)c2)c1)c1cc2c(cn1)[nH]c1ccccc12 | 22.4 | 15.6 | 48.2 | 31.9 |  |  |  |  |
|  |  |  |  |  |  |  | Cc1cccc(COc2cccc(/C=N/NC(=O)c3cc4c(cn3)[nH]c3ccccc34)c2)c1 | 26.3 | 22.7 | 33.2 | 27.4 |  |  |  |  |
| 0.0232 | 0.759 | 0.0189 | 73 |  |  |  | CC(=O)O[C@H]1C(=O)[C@@]2(C)[C@H]([C@H](OC(=O)c3ccccc3)[C@]3(O)C[C@H](OC(=O)[C@H](O)[C@@H](NC(=O)c4ccccc4)c4ccccc4)C(C)=C1C3(C)C)[C@]1(OC(C)=O)CO[C@@H]1C[C@@H]2O [PACLITAXEL] |  |  |  |  | 32.76 | 3852.53 | 65.2 | < 5 |
|  |  |  |  | 1.04 | 8.3 | 3.02 | O=C(N/N=C/c1cccc(OCc2ccc([N+](=O)[O-])cc2)c1)c1cc2c(cn1)[nH]c1ccccc12 | 32.8 | 20.2 | 56.7 | 38.4 |  |  |  |  |
|  |  |  |  | 5.71 | 14.9 | 2.04 | O=C(N/N=C/c1ccc2ccccc2c1)c1cc2c(cn1)[nH]c1ccccc12 | 35.7 | 21.8 | 51.8 | 40.7 |  |  |  |  |
|  |  |  |  |  |  |  | c1ccc(OCc2nnc(-c3cc4c(cn3)[nH]c3ccccc34)o2)cc1 | -5.47 | 7.42 | 1.69 | 4.84 |  |  |  |  |
|  |  |  |  | 1.17 | 1.64 | 3.88 | COC(=O)c1ccc(COc2cccc(/C=N/NC(=O)c3cc4c(cn3)[nH]c3ccccc34)c2)cc1 | 56.4 | 31.8 | 63.8 | 25.9 |  |  |  |  |
| 0.0195 | 0.248 | 0.0157 | 16.9 |  |  |  | CC[C@]1(O)C[C@@H]2CN(CCc3c([nH]c4ccccc34)[C@@](C(=O)OC)(c3cc4c(cc3OC)N(C)[C@H]3[C@@](O)(C(=O)OC)[C@H](OC(C)=O)[C@]5(CC)C=CCN6CC[C@]43[C@@H]65)C2)C1 [VINBLASTINE] |  |  |  |  | 12.72 | 1073.76 |  |  |
|  |  |  |  |  |  |  | Cc1ccccc1COc1cccc(/C=N/NC(=O)c2cc3c(cn2)[nH]c2ccccc23)c1 | 18.2 | 24.8 | 36 | 29.4 |  |  |  |  |
|  |  |  |  |  |  |  | N#Cc1cccc(COc2cccc(/C=N/NC(=O)c3cc4c(cn3)[nH]c3ccccc34)c2)c1 | 17.9 | 21.9 | 24.1 | 12.8 |  |  |  |  |
|  |  |  |  | 1.36 | 6.5 | 2.94 | O=C(N/N=C/c1cccc(OCc2ccccc2F)c1)c1cc2c(cn1)[nH]c1ccccc12 | 46.2 | 24.7 | 54.3 | 43.2 |  |  |  |  |
|  |  |  |  | 2.18 | 5.24 | 4.06 | Cc1ccc(COc2cccc(/C=N/NC(=O)c3cc4c(cn3)[nH]c3ccccc34)c2)cc1 | 53.5 | 28.7 | 45 | 29.2 |  |  |  |  |
|  |  |  |  |  |  |  | O=C(N/N=C/c1cccc(O)c1)c1cc2c(cn1)[nH]c1ccccc12 | -13.8 | 8.13 | 9.69 | 5.08 |  |  |  |  |
|  |  |  |  |  |  |  | N#Cc1ccccc1COc1cccc(/C=N/NC(=O)c2cc3c(cn2)[nH]c2ccccc23)c1 | 15.1 | 20.7 | 37.4 | 15.5 |  |  |  |  |
|  |  |  |  | 7.49 | 6.6 | 2.04 | O=C(N/N=C/c1cccc(OCc2ccc(C(F)(F)F)cc2)c1)c1cc2c(cn1)[nH]c1ccccc12 | 38.4 | 24.4 | 51.2 | 23.4 |  |  |  |  |
|  |  |  |  |  |  |  | O=Cc1cccc(OCc2nnc(-c3cc4c(cn3)[nH]c3ccccc34)o2)c1 | 26.8 | 9.83 | 17.7 | 13.9 |  |  |  |  |
|  |  |  |  | 2.42 | 7.22 | 6.74 | O=C(N/N=C/c1cccc(OCc2ccc(Br)cc2)c1)c1cc2c(cn1)[nH]c1ccccc12 | 50.4 | 31.8 | 58.7 | 52.8 |  |  |  |  |
|  |  |  |  | 2.84 | 9.37 | 2.34 | COc1ccc(COc2cccc(/C=N/NC(=O)c3cc4c(cn3)[nH]c3ccccc34)c2)cc1 | 37 | 23.6 | 52 | 38.6 |  |  |  |  |
|  |  |  |  | 3.64 | 4.56 | 1.04 | O=C(N/N=C/c1ccc(-c2ccccc2)cc1)c1cc2c(cn1)[nH]c1ccccc12 | 36.6 | 29.3 | 62.5 | 44.3 |  |  |  |  |
|  |  |  |  |  |  |  | COc1ccc(/C=N/NC(=O)c2cc3c(cn2)[nH]c2ccccc23)cc1OCc1ccccc1 | -6.31 | 22.2 | 25.8 | 20.7 |  |  |  |  |
|  |  |  |  | 6.52 | 3.56 | 2.62 | O=C(N/N=C/c1cccc(OCc2ccccc2)c1)c1cc2c(cn1)[nH]c1ccccc12 | 23.1 | 25.6 | 50.2 | 29.7 |  |  |  |  |
|  |  |  |  |  |  |  | O=C(N/N=C/c1c[nH]c2ccccc12)c1cc2c(cn1)[nH]c1ccccc12 | 6.31 | 7.1 | 8.66 | 16.2 |  |  |  |  |
|  |  |  |  |  |  |  | O=C(N/N=C/c1cccc(OCc2cccc(F)c2)c1)c1cc2c(cn1)[nH]c1ccccc12 | 17.1 | 16.5 | 40.4 | 21.7 |  |  |  |  |
|  |  |  |  |  |  |  | O=C(N/N=C/c1cccc(Oc2ccccc2)c1)c1cc2c(cn1)[nH]c1ccccc12 | -18.6 | 6.76 | 2.06 | 22.1 |  |  |  |  |
|  |  |  |  | 5.02 | 8.62 | 5.02 | O=C(N/N=C/c1cccc(OCc2ccc(Cl)cc2)c1)c1cc2c(cn1)[nH]c1ccccc12 | 24.3 | 30.7 | 56.7 | 40.4 |  |  |  |  |
|  |  |  |  | 1.27 | 2.32 | 3.02 | O=C(N/N=C/c1cccc(OCc2ccccc2Cl)c1)c1cc2c(cn1)[nH]c1ccccc12 | 36.2 | 28.6 | 56.3 | 45.4 |  |  |  |  |
|  |  |  |  |  |  |  | O=Cc1ccc(OCc2nnc(-c3cc4c(cn3)[nH]c3ccccc34)o2)cc1 | -2.52 | 2.98 | 9.17 | 6.63 |  |  |  |  |

| Structure (SMILES) | IC50 (A549) [µM] | IC50 (A549/TR) [µM] | IC50 (A2780S) [µM] | IC50 (A2780/Taxol) [µM] | IC50 (NCI-H460 [7]) [µM] | IC50 (MCF7 [8]) [µM] | IC50 (Raji [9]) [µM] | inhibition at 1 µM (MCF7 [1]) [%] | inhibition at 1 µM (MDA-MB-231) [%] | inhibition at 1 µM (Raji [2]) [%] | inhibition at 1 µM (NCI-H460 [3]) [%] | Ratio IC50 [4] | Ratio IC50 [5] | inhibition in vivo at 30 mg/kg (NCI-H460 [6]) [%] | Activity (Mus musculus) [%] |
| --- | --- | --- | --- | --- | --- | --- | --- | --- | --- | --- | --- | --- | --- | --- | --- |
| COc1cc2c(c(OC)c1OC)-c1ccc(OC)c(=O)cc1[C@@H](NC(C)=O)CC2 [COLCHICINE] |  | 0.167 | 0.0219 | 35.6 |  |  |  |  |  |  |  | 60.41 | 1630.02 |  |  |
| C/C(=N\NC(=O)c1cccc(S(=O)(=O)N2CCOCC2)c1)c1cc(Cl)ccc1O |  |  |  |  | 0.47 | 0.62 | 0.98 | 59.3 | 41.3 | 51.7 | 43.2 |  |  |  |  |

Reference: ChEMBL document CHEMBL4152257, “Discovery of novel β-carboline/acylhydrazone hybrids as potent antitumor agents and overcome drug resistance” (Eur J Med Chem, 2018)
